Assay results: ChEMBL document CHEMBL2331392, “Antiviral phenolic compounds from Arundina gramnifolia” (J Nat Prod, 2013)
Values after ≈ are worked out from the molar mass of the structure shown.

What was measured:
[1] = Therapeutic index, ratio of CC50 for human C8166 cells to EC50 for HIV-1 3B infected in human C8166 cells; format: cell-based; details: C8166 cells (CC50) and HIV-1 3B infected C8166 cells (EC50)
Procedure, shortened: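 CC50 came from MTT cytotoxicity on C8166 cells. EC50 came from inhibition of HIV-1 cytopathic effect in C8166 cells. Azidothymidine was the positive control. The index is CC50 divided by EC50.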

[2] = Cytotoxicity against human C8166 cells assessed as inhibition of cell viability after 3 days by MTT assay; format: cell-based
Procedure, shortened: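 C8166 cells tested with the MTT method. Cytotoxicity reported as CC50. Azidothymidine ran alongside as positive control.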

[3] = tested on: Human immunodeficiency virus 1; experiment: Antiviral activity against HIV-1 3B infected in human C8166 cells assessed as inhibition of syncytia formation after 3 days; format: functional, organism-based; details: Human immunodeficiency virus 1, 3B, C8166, 72 h
Tobacco mosaic virus [4] = experiment: Antiviral activity against TMV strain U1 infected in compound-pretreated Nicotiana glutinosa leaves assessed as inhibition of viral infection at 20 uM incubated with leaf for 6 hrs prior to viral inoculation; format: functional
Procedure, shortened: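 Protection assay with TMV U1 on tobacco leaves. Leaves were pretreated with compound at 20 μM for 6 h before virus inoculation. Compounds were dissolved in DMSO and diluted with water; a DMSO solution served as negative control and ningnanmycin as positive control. Inhibition rates are mean ± SD, n = 3.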

Tobacco mosaic virus [5] = experiment: Antiviral activity against TMV strain U1 infected in Nicotiana glutinosa leaves assessed as decrease in number of local leaf lesions incubated with virus for 30 mins prior to inoculation on leaves measured 3 to 4 days post-viral infection by half-leaf method; format: functional, organism-based
Procedure, shortened: (§1)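 Half-leaf assay on N. glutinosa. TMV U1 was multiplied in N. tabacum cv. K326, purified, and set to 20 mg/mL by UV absorbance at 260 nm. Compounds were dissolved in DMSO and diluted with water. Virus and compound were mixed for 30 min and applied to the left leaf half; the right half got virus plus matched DMSO. Ningnanmycin served as positive control. Three leaf blades per compound. Inhibition % = (C−T)/C×100 from mean local lesion counts.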

Tobacco mosaic virus [6] = experiment: Antiviral activity against TMV strain U1 infected in Nicotiana glutinosa leaves assessed as decrease in number of local leaf lesions at 20 uM incubated with virus for 30 mins prior to inoculation on leaves measured 3 to 4 days post-viral infection by half-leaf method; format: functional; procedure, shortened: as §1

`Cc1cn([C@H]2C[C@H](N=[N+]=[N-])[C@@H](CO)O2)c(=O)[nH]c1=O` [ZIDOVUDINE] showed a selectivity ratio [1] greater than 5880 and a CC50 at 72 h [2] greater than 200 µg/mL.

`COc1ccc(-c2cc3cc4c(cc3o2)OC(C)(C)C=C4)cc1` [GRAMNIPHENOL G] showed a selectivity ratio [1] of 13.9, a CC50 at 72 h [2] of 88.7 µg/mL (≈ 290 µM) and an EC50 [3] of 6.38 µg/mL (≈ 20.8 µM). For the same compound, the inhibition at 20 µM (Tobacco mosaic virus [4]) was 36.1%, the IC50 (Tobacco mosaic virus [5]) was 57.7 µM and the inhibition at 20 µM (Tobacco mosaic virus [6]) was 32.1%.

Work on `COc1cc(O)cc2c1-c1c(O)ccc(O)c1C2=O` yielded a selectivity ratio [1] of 19.3, a CC50 at 72 h [2] of 105 µg/mL (≈ 408 µM) and an EC50 [3] of 5.47 µg/mL (≈ 21.2 µM). The inhibition at 20 µM (Tobacco mosaic virus [4]) was 16.7%, the IC50 (Tobacco mosaic virus [5]) was 98.3 µM and the inhibition at 20 µM (Tobacco mosaic virus [6]) was 17.4%.

With `CNCC(=O)N[C@@H](CO)C(=O)N[C@H]1[C@H](O)[C@@H](O)[C@H](n2ccc(N)nc2=O)O[C@@H]1C(N)=O` [NINGNANMYCIN] the inhibition at 20 µM (Tobacco mosaic virus [4]) was 30%, the IC50 (Tobacco mosaic virus [5]) was 42.2 µM and the inhibition at 20 µM (Tobacco mosaic virus [6]) was 31.8%.

`COc1ccc2c(c1)C=C[C@@H](c1ccc(O)c(C(=O)CCO)c1OC)O2` [GRAMNIPHENOL C] gave a selectivity ratio [1] of 44.3, a CC50 at 72 h [2] of 145 µg/mL (≈ 407 µM) and an EC50 [3] of 3.28 µg/mL (≈ 9.2 µM). The inhibition at 20 µM (Tobacco mosaic virus [4]) was 56.3%, the IC50 (Tobacco mosaic virus [5]) was 20.8 µM and the inhibition at 20 µM (Tobacco mosaic virus [6]) was 48.2%.

In the case of `C=C(C)[C@H](O)COc1cc(OC)c2c(c1)C(=O)c1c(O)ccc(O)c1-2` [GRAMNIPHENOL D], the selectivity ratio [1] is reported as greater than 137, the CC50 at 72 h [2] is reported as greater than 200 µg/mL and the EC50 [3] is reported as 1.46 µg/mL (≈ 4.26 µM). The inhibition at 20 µM (Tobacco mosaic virus [4]) was 11.4%, the IC50 (Tobacco mosaic virus [5]) was 129 µM and the inhibition at 20 µM (Tobacco mosaic virus [6]) was 13.3%.

`CC1(C)C=Cc2cc3cc(-c4ccc(O)cc4)oc3cc2O1` [GRAMNIPHENOL F] showed a selectivity ratio [1] of 19.6, a CC50 at 72 h [2] of 102 µg/mL (≈ 351 µM) and an EC50 [3] of 5.22 µg/mL (≈ 17.9 µM). For the same compound, the inhibition at 20 µM (Tobacco mosaic virus [4]) was 33.8%, the IC50 (Tobacco mosaic virus [5]) was 40.8 µM and the inhibition at 20 µM (Tobacco mosaic virus [6]) was 35.8%.

With `C/C=C/c1cc(OC)c(OC)cc1C(=O)c1cc(OC)c(OC)c(OC)c1` [GRAMNIPHENOL B] the selectivity ratio [1] was 106, the CC50 at 72 h [2] was 134 µg/mL (≈ 361 µM) and the EC50 [3] was 1.27 µg/mL (≈ 3.41 µM).

`COc1cc(O)cc2c1-c1c(O)cc(O)cc1C2=O` gave a selectivity ratio [1] of 31.8, a CC50 at 72 h [2] of 86.7 µg/mL (≈ 336 µM) and an EC50 [3] of 2.73 µg/mL (≈ 10.6 µM). For the same compound, the inhibition at 20 µM (Tobacco mosaic virus [6]) was 7.9%.

Work on `COc1ccc(/C=C/Cc2ccc(O)c(OC)c2OC)cc1O` [CANDENATENIN A] yielded a selectivity ratio [1] of 44.3, a CC50 at 72 h [2] of 145 µg/mL (≈ 459 µM) and an EC50 [3] of 3.28 µg/mL (≈ 10.4 µM). The inhibition at 20 µM (Tobacco mosaic virus [4]) was 24%, the IC50 (Tobacco mosaic virus [5]) was 70.6 µM and the inhibition at 20 µM (Tobacco mosaic virus [6]) was 21.2%.

`C=C(C)[C@H](O)COc1cc(OC)c2c(c1)C(=O)c1cc(O)cc(O)c1-2` [GRAMNIPHENOL E] showed a selectivity ratio [1] greater than 127, a CC50 at 72 h [2] greater than 200 µg/mL and an EC50 [3] of 1.58 µg/mL (≈ 4.62 µM). It also gave an inhibition at 20 µM (Tobacco mosaic virus [6]) of 7.16%.

Compound `Oc1cc(O)cc(-c2cc3ccc(O)cc3o2)c1` [MORACIN M] has a selectivity ratio [1] of 12.5, a CC50 at 72 h [2] of 57.4 µg/mL (≈ 237 µM) and an EC50 [3] of 4.59 µg/mL (≈ 18.9 µM). The inhibition at 20 µM (Tobacco mosaic virus [4]) was 10.2%, the IC50 (Tobacco mosaic virus [5]) was 128 µM and the inhibition at 20 µM (Tobacco mosaic virus [6]) was 13.2%.
